Measured values reported in ChEMBL document CHEMBL4814057, “4-4-(Anilinomethyl)-3-[4-(trifluoromethyl)phenyl]-1H-pyrazol-1-ylbenzoic acid derivatives as potent anti-gram-positive bacterial agents” (Eur J Med Chem, 2021).
Values after ≈ are worked out from the molar mass of the structure shown. Active and inactive are the calls of the source. No cut-off for these calls is given here.

Legend:
Staphylococcus aureus [1] = experiment: Antimicrobial activity against methicillin-resistant Staphylococcus aureus clinical isolate 1088888 by CLSI-based broth microdilution assay; format: functional
Enterococcus faecium [2] = experiment: Antimicrobial activity against vancomycin-resistant Enterococcus faecium clinical isolate 1088051 by CLSI-based broth microdilution assay; format: functional
Enterococcus faecium [3] = experiment: Antimicrobial activity against vancomycin-resistant Enterococcus faecium clinical isolate 1088925 by CLSI-based broth microdilution assay; format: functional
Enterococcus faecium [4] = experiment: Antimicrobial activity against vancomycin-resistant Enterococcus faecium clinical isolate 1088228 by CLSI-based broth microdilution assay; format: functional
Enterococcus faecium [5] = experiment: Antimicrobial activity against vancomycin-resistant Enterococcus faecium clinical isolate 1094112 by CLSI-based broth microdilution assay; format: functional
Staphylococcus aureus [6] = experiment: Antimicrobial activity against methicillin-sensitive Staphylococcus aureus ATCC 29213 by CLSI-based broth microdilution assay; format: functional
Staphylococcus aureus [7] = experiment: Antimicrobial activity against methicillin-resistant Staphylococcus aureus clinical isolate 1088064 by CLSI-based broth microdilution assay; format: functional
Enterococcus faecium [8] = experiment: Antimicrobial activity against vancomycin-resistant Enterococcus faecium clinical isolate 1091282 by CLSI-based broth microdilution assay; format: functional
Enterococcus faecium [9] = experiment: Antimicrobial activity against vancomycin-resistant Enterococcus faecium clinical isolate 1100440 by CLSI-based broth microdilution assay; format: functional
Enterococcus faecium [10] = experiment: Antimicrobial activity against vancomycin-resistant Enterococcus faecium clinical isolate 1088168 by CLSI-based broth microdilution assay; format: functional
Staphylococcus aureus [11] = experiment: Antimicrobial activity against methicillin-sensitive Staphylococcus aureus clinical isolate 1088626 by CLSI-based broth microdilution assay; format: functional
Enterococcus faecium [12] = experiment: Antimicrobial activity against vancomycin-resistant Enterococcus faecium clinical isolate 1091563 by CLSI-based broth microdilution assay; format: functional
Enterococcus faecium [13] = experiment: Antimicrobial activity against vancomycin-resistant Enterococcus faecium clinical isolate 1089544 by CLSI-based broth microdilution assay; format: functional
Staphylococcus aureus [14] = experiment: Antimicrobial activity against methicillin-resistant Staphylococcus aureus clinical isolate 1088610 by CLSI-based broth microdilution assay; format: functional
Staphylococcus aureus [15] = experiment: Antimicrobial activity against methicillin-resistant Staphylococcus aureus clinical isolate 1089106 by CLSI-based broth microdilution assay; format: functional
Enterococcus faecium [16] = experiment: Antimicrobial activity against vancomycin-resistant Enterococcus faecium clinical isolate 1091720 by CLSI-based broth microdilution assay; format: functional
Staphylococcus aureus [17] = experiment: Antimicrobial activity against methicillin-sensitive Staphylococcus aureus clinical isolate 1088105 by CLSI-based broth microdilution assay; format: functional
Staphylococcus aureus [18] = experiment: Antibacterial activity against methicillin resistant Staphylococcus aureus ATCC 700699 persisters assessed as reduction in viability at 64 times MIC by colony counting method; format: functional, organism-based
Outline: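 Stationary-phase S. aureus from overnight CAMHB culture (35 °C, 200 rpm), washed thrice in PBS, diluted to ~5 × 10^8 CFU/ml. Incubated with antibiotic at 35 °C, 200 rpm. Aliquots taken at set times, washed, serially diluted in PBS, drop-plated (6 × 6) on TSA with 5% sheep blood. Colonies counted after 18–20 h at 35 °C. Triplicates.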

Staphylococcus aureus [19] = experiment: Inhibition of protein synthesis in Staphylococcus aureus ATCC 29213 at 8 times MIC measured by liquid scintillation counter; format: functional
Staphylococcus aureus [20] = experiment: Antimicrobial activity against methicillin-resistant Staphylococcus aureus ATCC 33591 assessed as bacterial growth inhibitions by CLSI protocol based microdilution method; format: functional
Staphylococcus aureus [21] = experiment: Antimicrobial activity against methicillin-susceptible Staphylococcus aureus ATCC 25923 assessed as bacterial growth inhibitions by CLSI protocol based microdilution method; format: functional
Staphylococcus aureus [22] = experiment: Antimicrobial activity against methicillin-resistant Staphylococcus aureus ATCC 700699 assessed as bacterial growth inhibitions by CLSI protocol based microdilution method; format: functional
Bacillus subtilis = experiment: Antimicrobial activity against Bacillus subtilis ATCC 6623 assessed as bacterial growth inhibitions by CLSI protocol based microdilution method; format: functional
Outline: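 Broth microdilution starting at 50 µg/ml with 2-fold serial dilutions; run in triplicate.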

[23] = test system: Staphylococcus epidermidis; experiment: Antimicrobial activity against methicillin-resistant Staphylococcus epidermidis ATCC 700296 assessed as bacterial growth inhibitions by CLSI protocol based microdilution method; format: functional
Staphylococcus aureus [24] = experiment: Antimicrobial activity against antibiotic-resistant Staphylococcus aureus BM-2312 assessed as bacterial growth inhibitions by CLSI protocol based microdilution method; format: functional
Enterococcus faecalis [25] = experiment: Antimicrobial activity against vancomycin-susceptible Enterococcus faecalis ATCC 29212 assessed as bacterial growth inhibitions by CLSI protocol based microdilution method
Enterococcus faecium [26] = experiment: Antimicrobial activity against vancomycin-resistant Enterococcus faecium ATCC 700221 assessed as bacterial growth inhibitions by CLSI protocol based microdilution method; format: functional
Staphylococcus aureus [27] = experiment: Antimicrobial activity against methicillin-resistant Staphylococcus aureus ATCC 33592 assessed as bacterial growth inhibitions by CLSI protocol based microdilution method; format: functional
Enterococcus faecalis [28] = experiment: Antibiofilm activity against Enterococcus faecalis ATCC 29212 assessed as inhibition of biofilm formation at 2 times MIC after 24 hrs by crystal violet staining based assay relative to control; format: functional; set-up: scale not given: the % may be the effect or the level left
Outline: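 Overnight culture brought to 0.5 McFarland in PBS, diluted 1:100 in CAMHB with 1% glucose. Inhibition: cells plus compound (in DMSO) at 2x, 1x, 0.5xMIC, 24 h at 35 °C, triplicate. Destruction: 24 h biofilm grown without drug, washed, fresh medium with compound, further 24 h. Then washed, dried, 0.1% crystal violet, solubilized in 33% acetic acid, OD 620 nm. Controls are DMSO-only and broth-only wells.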

Molecule | MIC (Staphylococcus aureus [20]) | MIC (Staphylococcus aureus [21]) | MIC (Staphylococcus aureus [22]) | MIC (Bacillus subtilis) | MIC [23] | MIC (Staphylococcus aureus [24]) | MIC (Enterococcus faecalis [25]) | MIC (Enterococcus faecium [26]) | MIC (Staphylococcus aureus [27]) | also measured
Cc1onc(-c2ccccc2)c1C(=O)N[C@@H]1C(=O)N2[C@@H]1SC(C)(C)[C@@H]2C(=O)O [OXACILLIN] |  |  |  |  |  |  |  |  |  | MIC (Staphylococcus aureus [1]): 1 µg/mL (≈ 2.49 µM); MIC (Enterococcus faecium [2]): > 32 µg/mL; MIC (Enterococcus faecium [3]): > 32 µg/mL; MIC (Enterococcus faecium [4]): > 32 µg/mL; MIC (Enterococcus faecium [5]): > 32 µg/mL; MIC (Staphylococcus aureus [6]): 1 µg/mL (≈ 2.49 µM); MIC (Staphylococcus aureus [7]): 0.5 µg/mL (≈ 1.25 µM); MIC (Enterococcus faecium [8]): > 32 µg/mL; MIC (Enterococcus faecium [9]): > 32 µg/mL; MIC (Enterococcus faecium [10]): > 32 µg/mL; MIC (Staphylococcus aureus [11]): 0.5 µg/mL (≈ 1.25 µM); MIC (Enterococcus faecium [12]): > 32 µg/mL; MIC (Enterococcus faecium [13]): > 32 µg/mL; MIC (Staphylococcus aureus [14]): 0.5 µg/mL (≈ 1.25 µM); MIC (Staphylococcus aureus [15]): 1 µg/mL (≈ 2.49 µM); MIC (Enterococcus faecium [16]): > 32 µg/mL; MIC (Staphylococcus aureus [17]): 1 µg/mL (≈ 2.49 µM)
GENTAMICIN |  |  |  |  |  |  |  |  |  | Activity (Staphylococcus aureus [18]): inactive
CC(=O)NC[C@H]1CN(c2ccc(N3CCOCC3)c(F)c2)C(=O)O1 |  |  |  |  |  |  |  |  |  | inhibition (Staphylococcus aureus [19]): 70.7%
O=C(O)c1ccc(-n2cc(CNc3ccc(C(=O)O)c(C(F)(F)F)c3)c(-c3ccc(C(F)(F)F)cc3)n2)cc1 | inactive | 50 µg/mL (≈ 91 µM) | inactive | inactive | 50 µg/mL (≈ 91 µM) | 50 µg/mL (≈ 91 µM) | inactive | inactive | inactive | 
O=C(O)c1ccc(-n2cc(CNc3cc(Cl)c(F)c(Cl)c3F)c(-c3ccc(C(F)(F)F)cc3)n2)cc1 | 0.78 µg/mL (≈ 1.44 µM) | 0.78 µg/mL (≈ 1.44 µM) | 0.78 µg/mL (≈ 1.44 µM) | 0.78 µg/mL (≈ 1.44 µM) | 0.78 µg/mL (≈ 1.44 µM) | 0.78 µg/mL (≈ 1.44 µM) | 0.78 µg/mL (≈ 1.44 µM) | 0.78 µg/mL (≈ 1.44 µM) | 0.78 µg/mL (≈ 1.44 µM) | Activity (Enterococcus faecalis [28]): 80%
O=C(O)c1ccc(-n2cc(CNc3ccc(F)c(Cl)c3F)c(-c3ccc(C(F)(F)F)cc3)n2)cc1 | 1.56 µg/mL (≈ 3.07 µM) | 1.56 µg/mL (≈ 3.07 µM) | 1.56 µg/mL (≈ 3.07 µM) | 0.78 µg/mL (≈ 1.54 µM) | 1.56 µg/mL (≈ 3.07 µM) | 1.56 µg/mL (≈ 3.07 µM) | 6.25 µg/mL (≈ 12.3 µM) | 1.56 µg/mL (≈ 3.07 µM) | 1.56 µg/mL (≈ 3.07 µM) | 
O=C(O)c1ccc(-n2cc(CNc3ccc(Cl)c(Cl)c3F)c(-c3ccc(C(F)(F)F)cc3)n2)cc1 | 0.78 µg/mL (≈ 1.49 µM) | 0.78 µg/mL (≈ 1.49 µM) | 0.78 µg/mL (≈ 1.49 µM) | 0.78 µg/mL (≈ 1.49 µM) | 0.78 µg/mL (≈ 1.49 µM) | 0.78 µg/mL (≈ 1.49 µM) | 1.56 µg/mL (≈ 2.98 µM) | 0.78 µg/mL (≈ 1.49 µM) | 0.78 µg/mL (≈ 1.49 µM) | 
O=C(O)c1ccc(-n2cc(CNc3ccccc3)c(-c3ccc(C(F)(F)F)cc3)n2)cc1 | 6.25 µg/mL (≈ 14.3 µM) | 12.5 µg/mL (≈ 28.6 µM) | 6.25 µg/mL (≈ 14.3 µM) | 3.12 µg/mL (≈ 7.13 µM) | 12.5 µg/mL (≈ 28.6 µM) | 12.5 µg/mL (≈ 28.6 µM) | 25 µg/mL (≈ 57.2 µM) | 6.25 µg/mL (≈ 14.3 µM) | 6.25 µg/mL (≈ 14.3 µM) | 
O=C(O)c1ccc(-n2cc(CNc3cccc(F)c3)c(-c3ccc(C(F)(F)F)cc3)n2)cc1 | 3.12 µg/mL (≈ 6.85 µM) | 3.12 µg/mL (≈ 6.85 µM) | 3.12 µg/mL (≈ 6.85 µM) | 1.56 µg/mL (≈ 3.43 µM) | 6.25 µg/mL (≈ 13.7 µM) | 3.12 µg/mL (≈ 6.85 µM) | 25 µg/mL (≈ 54.9 µM) | 6.25 µg/mL (≈ 13.7 µM) | 3.12 µg/mL (≈ 6.85 µM) | 
N#Cc1ccc(NCc2cn(-c3ccc(C(=O)O)cc3)nc2-c2ccc(C(F)(F)F)cc2)cc1C(F)(F)F | 0.78 µg/mL (≈ 1.47 µM) | 1.56 µg/mL (≈ 2.94 µM) | 1.56 µg/mL (≈ 2.94 µM) | 0.78 µg/mL (≈ 1.47 µM) | 3.12 µg/mL (≈ 5.88 µM) | 1.56 µg/mL (≈ 2.94 µM) | 12.5 µg/mL (≈ 23.6 µM) | 6.25 µg/mL (≈ 11.8 µM) | 0.78 µg/mL (≈ 1.47 µM) | 
